ChEMBL document CHEMBL2380302, “Synthesis of 3-O-propargylated betulinic acid and its 1,2,3-triazoles as potential apoptotic agents” (Eur J Med Chem, 2013)
Calls of active or inactive are those of the source. No cut-off for these calls is given here.

Columns and labels:
HEp-2 [1] = experiment: Cytotoxicity against human Hep2 cells at 10 uM after 48 hrs by SRB assay; type: functional; conditions: HEp-2, 48 h, read-out: GI
THP-1 [2] = experiment: Inhibition of colony formation in human THP1 cells using crystal violet staining after 24 hrs by clonogenic assay; type: functional, cell-based
How it was run: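 THP-1 cells from log-phase culture were plated at clonogenic dilution. After 24 h they were treated for 24 h, then incubated for at least six potential divisions (colonies >50 cells). Colonies were fixed and stained with 6% glutaraldehyde plus 0.5% crystal violet for 30 min, washed with water and air-dried.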

MCF7 [3] = experiment: Cytotoxicity against human MCF7 cells at 10 uM after 48 hrs by SRB assay; type: functional; conditions: MCF7, 48 h, read-out: GI
SF-295 [4] = experiment: Cytotoxicity against human SF295 cells after 48 hrs by SRB assay; type: functional, cell-based; conditions: SF-295, 48 h
HL-60 [5] = experiment: Cytotoxicity against human HL60 cells at 10 uM after 48 hrs by SRB assay; type: functional; conditions: HL-60, 48 h, read-out: GI
HL-60 [6] = experiment: Cytotoxicity against human HL60 cells at 30 uM after 48 hrs by SRB assay; type: functional; conditions: HL-60, 48 h, read-out: GI
SF-295 [7] = experiment: Cytotoxicity against human SF295 cells at 10 uM after 48 hrs by SRB assay; type: functional; conditions: SF-295, 48 h, read-out: GI
DU-145 [8] = experiment: Cytotoxicity against human DU145 cells at 30 uM after 48 hrs by SRB assay; type: functional; conditions: DU-145, 48 h, read-out: GI
HEp-2 [9] = experiment: Cytotoxicity against human Hep2 cells at 50 uM after 48 hrs by SRB assay; type: functional; conditions: HEp-2, 48 h, read-out: GI
MCF7 [10] = experiment: Cytotoxicity against human MCF7 cells at 50 uM after 48 hrs by SRB assay; type: functional; conditions: MCF7, 48 h, read-out: GI
A549 [11] = experiment: Cytotoxicity against human A549 cells at 10 uM after 48 hrs by SRB assay; type: functional; conditions: A549, 48 h, read-out: GI
HEp-2 [12] = experiment: Cytotoxicity against human Hep2 cells at 30 uM after 48 hrs by SRB assay; type: functional; conditions: HEp-2, 48 h, read-out: GI
HL-60 [13] = experiment: Induction of apoptosis in human HL60 cells assessed as DNA ladder formation after 24 hrs by DNA agarose gel electrophoresis; type: functional
How it was run: (§1)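 DNA fragmentation assay in HL-60 cells (2 × 10⁶ cells/well) or CV-1 cells, treated for 24 h. Cells were lysed in Tris–HCl pH 8.0/NaCl/EDTA/Triton X-100 with proteinase K (200 µg/mL) at 50 °C for 1 h, then DNase-free RNase for 90 min. DNA was phenol:chloroform extracted and ethanol precipitated. Gels were 1% agarose in TAE at 80 V for 1.5 h. Camptothecin (5 µM, 6 h) served as positive control in HL-60.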

DU-145 [14] = experiment: Cytotoxicity against human DU145 cells at 50 uM after 48 hrs by SRB assay; type: functional; conditions: DU-145, 48 h, read-out: GI
HCT-15 [15] = experiment: Cytotoxicity against human HCT15 cells at 50 uM after 48 hrs by SRB assay; type: functional; conditions: HCT-15, 48 h, read-out: GI
MCF7 [16] = experiment: Cytotoxicity against human MCF7 cells after 48 hrs by SRB assay; type: functional, cell-based; conditions: MCF7, 48 h
HL-60 [17] = experiment: Cytotoxicity against human HL60 cells after 48 hrs by SRB assay; type: functional, cell-based; conditions: HL-60, 48 h
THP-1 [18] = experiment: Inhibition of cell invasion in human THP1 cells at 1 to 30 uM after 24 hrs by wound-healing assay; type: functional, cell-based
How it was run: (§2)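 THP-1 monolayers (3×10⁵ cells/mL/well) were scratched with a pipette tip and washed three times with PBS. Test samples were added for 24 h, then fresh medium was added until the control wound healed. Wounds were imaged with a 10× objective at 0 h and 24 h. Migration was quantified as the distance between wound edges.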

HCT-15 [19] = experiment: Cytotoxicity against human HCT15 cells at 30 uM after 48 hrs by SRB assay; type: functional; conditions: HCT-15, 48 h, read-out: GI
HL-60 [20] = experiment: Ratio of betulinic acid IC50 to compound IC50 for human HL60 cells; type: functional
HEp-2 [21] = experiment: Cytotoxicity against human Hep2 cells after 48 hrs by SRB assay; type: functional, cell-based; conditions: HEp-2, 48 h
A549 [22] = experiment: Cytotoxicity against human A549 cells at 30 uM after 48 hrs by SRB assay; type: functional; conditions: A549, 48 h, read-out: GI
MCF7 [23] = experiment: Cytotoxicity against human MCF7 cells at 30 uM after 48 hrs by SRB assay; type: functional; conditions: MCF7, 48 h, read-out: GI
THP-1 [24] = experiment: Cytotoxicity against human THP1 cells at 10 uM after 48 hrs by SRB assay; type: functional; conditions: THP-1, 48 h, read-out: GI
A549 [25] = experiment: Cytotoxicity against human A549 cells after 48 hrs by SRB assay; type: functional, cell-based; conditions: A549, 48 h
THP-1 [26] = experiment: Inhibition of cell migration in human THP1 cells at 1 to 30 uM after 24 hrs by wound-healing assay; type: functional, cell-based; how it was run: as §2
PC-3 [27] = experiment: Cytotoxicity against human PC3 cells at 50 uM after 48 hrs by SRB assay; type: functional; conditions: PC-3, 48 h, read-out: GI
SF-295 [28] = experiment: Cytotoxicity against human SF295 cells at 30 uM after 48 hrs by SRB assay; type: functional; conditions: SF-295, 48 h, read-out: GI
HCT-15 [29] = experiment: Cytotoxicity against human HCT15 cells after 48 hrs by SRB assay; type: functional, cell-based; conditions: HCT-15, 48 h
HL-60 [30] = experiment: Induction of apoptosis in human HL60 cells assessed as DNA ladder formation at 20 to 30 uM after 24 hrs by DNA agarose gel electrophoresis; type: functional, cell-based; how it was run: as §1
CV-1 = experiment: Induction of apoptosis in african green monkey CV1 cells assessed as DNA ladder formation at 10 to 60 uM after 24 hrs by DNA agarose gel electrophoresis; type: cell-based; conditions: chlorocebus aethiops, cv-1, 24 h; how it was run: as §1
THP-1 [31] = experiment: Cytotoxicity against human THP1 cells at 50 uM after 48 hrs by SRB assay; type: functional; conditions: THP-1, 48 h, read-out: GI
PC-3 [32] = experiment: Cytotoxicity against human PC3 cells after 48 hrs by SRB assay; type: functional, cell-based; conditions: PC-3, 48 h
THP-1 [33] = experiment: Cytotoxicity against human THP1 cells after 48 hrs by SRB assay; type: functional, cell-based; conditions: THP-1, 48 h
DU-145 [34] = experiment: Cytotoxicity against human DU145 cells at 10 uM after 48 hrs by SRB assay; type: functional; conditions: DU-145, 48 h, read-out: GI
PC-3 [35] = experiment: Cytotoxicity against human PC3 cells at 10 uM after 48 hrs by SRB assay; type: functional; conditions: PC-3, 48 h, read-out: GI
HL-60 [36] = experiment: Cytotoxicity against human HL60 cells at 50 uM after 48 hrs by SRB assay; type: functional; conditions: HL-60, 48 h, read-out: GI
SF-295 [37] = experiment: Cytotoxicity against human SF295 cells at 50 uM after 48 hrs by SRB assay; type: functional; conditions: SF-295, 48 h, read-out: GI
HCT-15 [38] = experiment: Cytotoxicity against human HCT15 cells at 10 uM after 48 hrs by SRB assay; type: functional; conditions: HCT-15, 48 h, read-out: GI
A549 [39] = experiment: Cytotoxicity against human A549 cells at 50 uM after 48 hrs by SRB assay; type: functional; conditions: A549, 48 h, read-out: GI
THP-1 [40] = experiment: Cytotoxicity against human THP1 cells at 30 uM after 48 hrs by SRB assay; type: functional; conditions: THP-1, 48 h, read-out: GI
PC-3 [41] = experiment: Cytotoxicity against human PC3 cells at 30 uM after 48 hrs by SRB assay; type: functional; conditions: PC-3, 48 h, read-out: GI
DU-145 [42] = experiment: Cytotoxicity against human DU145 cells after 48 hrs by SRB assay; type: functional, cell-based; conditions: DU-145, 48 h
HL-60 [43] = experiment: Induction of apoptosis in human HL60 cells assessed as change in mitochondrial membrane potential after 24 hrs using rhodamine-123 staining by fluorescence based confocal microscopy analysis; type: functional, cell-based
How it was run: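 HL-60 cells (6 × 10⁴/mL/well) were treated for 24 h. Rhodamine-123 (1 µM) was added in serum-free medium 30 min before the end, in the dark. Cells were then washed and resuspended in PBS. Fluorescence loss was viewed by confocal microscopy with 488 nm laser excitation. Each experiment was done twice.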

C=C(C)[C@@H]1CC[C@]2(C(=O)O)CC[C@]3(C)[C@H](CC[C@@H]4[C@@]5(C)CC[C@H](OCc6cn(-c7cccc8c(O)cccc78)nn6)C(C)(C)[C@@H]5CC[C@]43C)[C@@H]12
inhibition of growth at 10 µM (HEp-2 [1]): 45%
inhibition (THP-1 [2]): Dose-dependent effect
inhibition of growth at 10 µM (MCF7 [3]): 51%
IC50 (SF-295 [4]): 25 µM
inhibition of growth at 10 µM (HL-60 [5]): 63%
inhibition of growth at 30 µM (HL-60 [6]): 95%
inhibition of growth at 10 µM (SF-295 [7]): 18%
inhibition of growth at 30 µM (DU-145 [8]): 69%
inhibition of growth at 50 µM (HEp-2 [9]): 74%
inhibition of growth at 50 µM (MCF7 [10]): 82%
inhibition of growth at 10 µM (A549 [11]): 42%
inhibition of growth at 30 µM (HEp-2 [12]): 63%
Activity (HL-60 [13]): Dose-dependent effect
MED (HL-60 [13]): 20 µM
inhibition of growth at 50 µM (DU-145 [14]): 86%
inhibition of growth at 50 µM (HCT-15 [15]): 72%
IC50 (MCF7 [16]): 9 µM
IC50 (HL-60 [17]): 3.5 µM
inhibition (THP-1 [18]): Active
inhibition of growth at 30 µM (HCT-15 [19]): 64%
Ratio IC50 (HL-60 [20]): 5
IC50 (HEp-2 [21]): 13 µM
inhibition of growth at 30 µM (A549 [22]): 60%
inhibition of growth at 30 µM (MCF7 [23]): 63%
inhibition of growth at 10 µM (THP-1 [24]): 51%
IC50 (A549 [25]): 16 µM
inhibition (THP-1 [26]): Active
inhibition of growth at 50 µM (PC-3 [27]): 94%
inhibition of growth at 30 µM (SF-295 [28]): 61%
IC50 (HCT-15 [29]): 15 µM
Activity (HL-60 [30]): Active
Activity (CV-1): Non-toxic
inhibition of growth at 50 µM (THP-1 [31]): 92%
IC50 (PC-3 [32]): 16 µM
IC50 (THP-1 [33]): 8 µM
inhibition of growth at 10 µM (DU-145 [34]): 38%
inhibition of growth at 10 µM (PC-3 [35]): 35%
inhibition of growth at 50 µM (HL-60 [36]): 98%
inhibition of growth at 50 µM (SF-295 [37]): 87%
inhibition of growth at 10 µM (HCT-15 [38]): 40%
inhibition of growth at 50 µM (A549 [39]): 72%
inhibition of growth at 30 µM (THP-1 [40]): 82%
inhibition of growth at 30 µM (PC-3 [41]): 61%
IC50 (DU-145 [42]): 14 µM
Activity (HL-60 [43]): Dose-dependent effect
